Published values of several laboratories.
Lines come from different studies, so protocols differ.
SIGMAR1: Sigma non-opioid intracellular receptor 1 (SIGMAR1, Homo sapiens, UniProt Q99720)
HTR2A: 5-hydroxytryptamine receptor 2A (HTR2A, Homo sapiens, UniProt P28223)
SLC10A1: Hepatic sodium/bile acid cotransporter (SLC10A1, Homo sapiens, UniProt Q14973)
OPRK1: Kappa-type opioid receptor (OPRK1, Homo sapiens, UniProt P41145)
PPO3: PPO3 (Agaricus bisporus, UniProt C7FF04)

Compound | target | test | setting | Ki [µM]
COc1cc2c(cc1OC)CN(CCCCn1ccc3c(OC)cccc31)C2 | SIGMAR1 | ligand displacement, radioligand | cell membranes | 0.149
Cc1nc2n(c(=O)c1CCN1CCC(C(=O)c3ccc(F)cc3)CC1)CCCC2 | HTR2A | ligand displacement, radioligand | cell membranes | 0.00302
CS(=O)(=O)CCNCc1ccc(-c2ccc3ncnc(Nc4ccc(OCc5cccc(F)c5)c(Cl)c4)c3c2)o1 | SLC10A1 | transporter uptake, inhibitor |  | 285
CNC(=O)[C@@]12C[C@@H]1[C@@H](n1cnc3c(NCCC(F)(F)F)nc(C#Cc4ccc(Cl)s4)nc31)[C@H](O)[C@@H]2O | OPRK1 | cell-free assay |  | > 10
O=C1NC(=O)C(c2ccccc2)(c2ccc(OCCCN3CCCCC3)cc2)N1 (stereo not drawn) | Histamine H4 receptor (HRH4, Homo sapiens, UniProt Q9H3N8) | ligand displacement, radioligand | cell membranes | > 100
CCCCN1CCC(COC(=O)c2ccc(N)c(OCF)c2)CC1 | HTR2A | cell-free assay, radioligand |  | > 10
CNC(=O)[C@@]12C[C@@H]1[C@@H](n1cnc3c(NC)nc(C#Cc4ccccc4Cl)nc31)[C@H](O)[C@@H]2O | OPRK1 | cell-free assay |  | > 10
CC(=O)Nc1ccc(N=Nc2c(N)nc(N)nc2Cl)cc1 | PPO3 | enzyme activity, inhibitor |  | 7.84
CC[C@H](C)[C@H](NC(=O)[C@H](CCC(=O)O)NC(=O)[C@H](CC(=O)O)NC(=O)CNC(=O)[C@H](CC(C)C)NC(=O)[C@H](CCCNC(=N)N)NC(=O)[C@H](CCCNC(=N)N)NC(=O)[C@H](CC(C)C)NC(=O)CNC(=O)[C@H](CCC(N)=O)NC(=O)[C@@H](NC(=O)[C@H](CCSC)NC(=O)[C@H](Cc1c[nH]c2ccccc12)NC(=O)[C@@H](NC(=O)[C@H](CCC(=O)O)NC(=O)[C@@H]1CCCN1C(=O)[C@H](CCCNC(=N)N)NC(C)=O)[C@@H](C)CC)[C@@H](C)O)C(=O)N[C@@H](CC(N)=O)C(=O)N[C@@H](C)C(=O)N[C@@H](Cc1ccc(O)cc1)C(=O)N[C@@H](Cc1ccc(O)cc1)C(=O)N[C@@H](C)C(=O)N[C@@H](CCCNC(=N)N)C(N)=O | Bcl-2-like protein 1 (BCL2L1, Homo sapiens, UniProt Q07817) | ligand displacement, FP |  | 2.4
Cc1ccc(C(C)C)cc1NC(=O)COC(=O)/C=C/c1ccccc1 | PPO3 | enzyme activity, inhibitor |  | 0.84
CCCn1nc(C(=O)N2CCCCC2)c2c1CCC(NCc1ccc(N3CCCCC3)cc1)C2 (stereo not drawn) | SIGMAR1 | ligand displacement, radioligand |  | > 10
CNC(=O)[C@@]12C[C@@H]1[C@@H](n1cnc3c(NC)nc(C#Cc4ccccc4)nc31)[C@H](O)[C@@H]2O | OPRK1 | cell-free assay |  | > 10
COc1ccc(N=Nc2c(N)nc(N)nc2Cl)cc1 | PPO3 | enzyme activity, inhibitor |  | 7.05
CNc1nc(C#Cc2ccc(Cl)s2)nc2c1ncn2[C@H]1[C@H](O)[C@H](O)[C@]2(C(=O)O)C[C@H]12 | OPRK1 | cell-free assay |  | > 10
O[C@H]1[C@H](n2cnc3c(NC(C4CCCCC4)C4CCCCC4)nc(Cl)nc32)[C@H]2C[C@@]2(CF)[C@H]1O | HTR2A | ligand displacement, radioligand |  | 7
N=C(N)N1CCC[C@H]1c1nc(-c2ccc(CCC3CCCCC3)c(C(F)(F)F)c2)no1 | Sphingosine kinase 1 (SPHK1, Homo sapiens, UniProt Q9NYA1) | enzyme activity, inhibitor |  | 18
COc1ccccc1N1CCN(CCCCNC(=O)c2cc3cc(OCCOCCOCCF)ccc3[nH]2)CC1 | SIGMAR1 | cell-free assay |  | > 10
CCCn1nc(C(=O)N2CCCCC2)c2c1CCC(NCc1ccc(S(N)(=O)=O)cc1)C2 (stereo not drawn) | SIGMAR1 | ligand displacement, radioligand |  | > 10
CNC(=O)[C@@]12C[C@@H]1[C@@H](n1cnc3c(NC)nc(C#Cc4ccc(Br)s4)nc31)[C@H](O)[C@@H]2O | OPRK1 | cell-free assay |  | > 10
Cc1ccc(N=Nc2c(N)nc(N)nc2Cl)cc1 | PPO3 | enzyme activity, inhibitor |  | 5.87
Cc1nc2n(c(=O)c1CCNCCc1c[nH]c3cc(F)ccc13)CCCC2 | HTR2A | ligand displacement, radioligand | cell membranes | 1.95
CCCn1nc(C(=O)N2CCCCC2)c2c1CCC(N1CCN(Cc3ccc(C#N)cc3)CC1)C2 (stereo not drawn) | SIGMAR1 | ligand displacement, radioligand |  | > 10
Cn1cc(-c2ccncc2)c(-c2ccc(OCc3ccc4ccccc4n3)cc2)n1 | Vesicular acetylcholine transporter (SLC18A3, Homo sapiens, UniProt Q16572) | ligand displacement, radioligand |  | > 1
CNC(=O)[C@@]12C[C@@H]1[C@@H](n1cnc3c(NCCCO)nc(C#Cc4ccc(Cl)s4)nc31)[C@H](O)[C@@H]2O | OPRK1 | cell-free assay |  | > 10
CN(CCCCNC(=O)c1cc2ccccc2[nH]1)[C@@H]1Cc2cccc3[nH]c(=O)n(c23)C1 | HTR2A | ligand displacement, radioligand |  | 1.44
CCCn1nc(C(=O)N2CCCCC2)c2c1CCC(NCCc1ccncc1)C2 (stereo not drawn) | SIGMAR1 | ligand displacement, radioligand |  | > 10
O[C@@H]1[C@H](O)[C@@H]2C[C@@H]2[C@H]1n1cnc2c(NCc3cccc(Cl)c3)nc(C#Cc3ccc(F)c(F)c3)nc21 | OPRK1 | cell-free assay |  | > 10
Cc1ccc(CN(C)CC(=O)N2CCCN(Cc3ccc(Cl)cc3)CC2)c(Cl)c1 | OPRK1 | cell-free assay |  | 7.59
CCCc1nc2c(C)cc(-c3nc4ccccc4n3C)cc2n1Cc1ccc(-c2ccccc2C(=O)O)cc1 | SLC10A1 | transporter uptake, inhibitor |  | 60
CNC(=O)[C@@]12C[C@@H]1[C@@H](n1cnc3c(NCc4cccc(Cl)c4)nc(C#Cc4ccc(F)cc4)nc31)[C@H](O)[C@@H]2O | OPRK1 | cell-free assay |  | > 10
